# Screens (PubChem)
# UPR XBP1 act: adaptive UPR (XBP1) activation; CHO-XBP1 luciferase reporter, IRE1-XBP1 UPR activation, luminescence; percent of tunicamycin response, DMSO as zero; activation, % at 20 µM; 0.33% of 330,000 active; AID 463104;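 active means versus positive control, 20 µM dose yields 30% or more activation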
#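 Material: IRE1-XBP1 luciferase reporter CHO line / Quantity: one thousand reporter cells per well / Buffer or medium: F12 with 10% serum / Compound: 20 µM single concentration, DMSO 1% / Times: 6 h treatment, 37 °C / Detection: Steady-Glo luciferase glow luminescence, 10 min after reagent addition / Benchmarks: tunicamycin high, DMSO low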
# UPR CHOP act: activators of apoptotic arm of unfolded protein response (CHOP); CHO-CHOP luciferase reporter, UPR activation, luminescence; percent of tunicamycin response over DMSO baseline; activation, % at 10 µM; 0.34% of 330,000 active;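 active means at 10 µM dose, activation of 40% or more, normalized to positive control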
#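 Material: CHO-CHOP cells, stable luciferase reporter of PERK-eIF2a-CHOP signalling; quantity: 500 reporter cells seeded per well; buffer or medium: F12 medium containing 10% fetal bovine serum; compound: one dose, 10 µM in 0.5% DMSO; incubation: 6 h compound treatment, 37 °C; measured by: Steady-Glo luciferase luminescence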
# CHOP inhibitor: blocks CHOP induction under ER stress | inhibition, % at 10 µM | AID 2732 | CHO-K1 CHOP-promoter luciferase, tunicamycin-induced, 15-18 h | 3.8% of 220,000 active;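 active means compounds that reduced the stress-induced luciferase reporter signal by more than about 70% of percent inhibition, limit read from the data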
# Jurkat NFkB inh: inhibitors of the PMA/ionomycin-induced NF-kB reporter in Jurkat cells; PMA/ionomycin-induced NF-kB luciferase reporter, luminescence; inhibition, % at 4 µM; 0.53% of 330,000 active; AID 435003; in the data active means inhibition above about 50%
# 697 NFkB inh: lowers PMA/ionomycin-induced NF-kB signal in 697 B cells; inhibition, % at 4 µM; 0.33% of 330,000 active; AID 435022; 697 B-cell NF-kB luciferase reporter, 16 h; in the data active means inhibition above about 35%
# Hits are given with their value; - = inactive; . = no result shown. The full list was thinned out, with hits kept by preference.
SMILES,UPR XBP1 act,UPR CHOP act,CHOP inhibitor,Jurkat NFkB inh,697 NFkB inh
CCOC(=O)c1c(N)nn(C(=O)C(C)(C)C)c1-c1ccccc1,-,-,94,-,-
C=CCN(C(=O)c1csnn1)C(C(=O)NCc1ccc(F)cc1)c1sccc1C (stereo not given),-,-,.,-,-
COc1cccc(OC)c1C(=O)Nc1ccc(N2CCCC2)cc1,-,-,.,-,-
CCCn1nc(C(=O)OCC(=O)NC(C)c2ccccc2)c2ccccc2c1=O (stereo not given),-,-,-,-,-
Cc1ccccc1OCC(O)Cn1c2ccccc2c2ccccc21 (stereo not given),-,-,90.3,-,-
O=C(NCC1CCCO1)C1CC(=O)N(c2ccc(Cl)cc2)C1 (stereo not given),-,-,.,-,-
COc1ccc(/C=N/Nc2snc(SC)c2C#N)cc1OC,-,-,76,-,-
O=C(/C(N=Nc1cccc([N+](=O)[O-])c1)=C(/O)c1ccc(Br)cc1)C(F)(F)F,-,-,70.1,-,-
CCOC(=O)c1ccccc1NC(=O)C1COc2ccccc2O1 (stereo not given),-,-,74,-,-
COc1ccc(NC(=O)Cn2cnc3c(cnn3-c3ccc(C)c(C)c3)c2=O)c(OC)c1,-,-,81.6,-,-
O=C1CN(C(=O)c2ccccc2)c2ccccc2N1,-,-,-,-,-
Cc1cccc(NC(=O)CSc2nc3nc(C)cc(C)n3n2)c1,-,-,.,-,-
Cc1nc(Cl)c(C(=O)NCCc2ccccc2)c(C)c1[N+](=O)[O-],-,-,.,-,-
O=C(COC(=O)c1ccccc1O)NC(=O)NCc1ccccc1,-,-,.,-,-
COc1ccccc1OCCNC(=O)C(CCSC)NS(=O)(=O)c1ccccc1F (stereo not given),-,-,.,-,-
Cc1cccc(N=C2NC(=O)/C(=C3/C(=O)N(C)c4ccccc43)S2)c1C,-,-,88,-,-
CCOc1ccc(NC(=O)CC2C(=O)N(C)C(=S)N2CCCc2ccccc2)cc1 (stereo not given),-,-,-,-,-
Cc1ccccc1NC(=S)NC(NC(=O)COc1ccccc1)C(Cl)(Cl)Cl (stereo not given),-,-,83,-,-
Cc1cccc(N2CCN(C(=O)Cc3cn(C)c4ccccc34)CC2)c1C,-,-,82,-,-
CCc1ccc(N(C(=O)CCC(=O)Nc2cc(C)on2)C(C(=O)NC(C)(C)C)c2ccc(OC)cc2)cc1 (stereo not given),-,-,.,-,-
O=C(NCc1ccco1)c1ccc(N2CCCCC2)c([N+](=O)[O-])c1,-,-,70,-,-
O=C(Cc1ccccc1)NNC(=O)c1cnccn1,-,-,-,-,-
O=c1ccc(/C=C/c2ccccc2)nn1Cc1ccc(F)cc1,-,-,80,-,-
Cc1ccc(O)c(C(=O)CC(=O)c2ccccc2Cl)c1,-,-,103,-,-
CCc1ccc(C(=O)Cn2ncc(Cl)c(Cl)c2=O)cc1,-,-,-,-,-
SMILES,UPR XBP1 act,UPR CHOP act,CHOP inhibitor,Jurkat NFkB inh,697 NFkB inh
CCn1c(CNc2ccc(F)cc2)nnc1SCC(=O)Nc1ccc(OC)cc1OC,-,-,-,-,-
CCn1c(/C=C\c2ccccc2C)nc2ccccc2c1=O,-,-,-,-,-
CCN1C(=O)C(CC(=O)Nc2ccc(Br)cc2)N(CCCc2ccccc2)C1=S (stereo not given),-,-,89,-,-
O=C(Nc1nccs1)c1c(O)c2cccc3c2n(c1=O)CCC3,-,-,108,-,-
O=[N+]([O-])/C=C/c1cn(Cc2ccc(F)cc2)c2ccccc12,-,-,93.2,-,-
C=CCn1c(-c2ccc(S(=O)(=O)N3CCOCC3)cc2)csc1=Nc1ccccc1,-,-,72,-,-
CCc1nnc(NC(=O)CN2C(=O)N(C)C3(CCCCC3)C2=O)s1,-,-,.,-,-
Cc1cc(C)cc(N(CC(=O)Nc2ccc(-c3nc4ccc(C)cc4s3)cc2)S(C)(=O)=O)c1,-,-,-,-,-
COc1ccc(S(=O)(=O)Nc2ccccc2-c2nnn(CC(=O)Nc3ccccc3OC)n2)cc1,-,-,76.5,-,-
CCOC(=O)c1ccc(NC(=O)Cn2nnc(-c3ccccc3)n2)cc1,-,-,-,-,-
O=C(N1CCN(c2ccccc2)CC1)C1(c2cccs2)CCOCC1,-,-,-,-,-
COc1ccc(CCn2c(NN)nc3c2c(=O)[nH]c(=O)n3C)cc1,-,-,-,-,-
O=C(Nc1cc(C(F)(F)F)ccc1N1CCOCC1)C1Cc2ccccc2CN1C(=O)c1ccco1 (stereo not given),-,-,72,-,-
Cc1cccc(NC(=S)NC2CC3CCCC(C2)N3Cc2ccccc2)c1C (stereo not given),-,-,-,-,-
Cc1ccc(C(=O)OCC(=O)N2C(C)CCCC2C)cc1S(=O)(=O)N1CCOCC1 (stereo not given),-,-,.,-,-
CC(C)c1cc(Br)ccc1OCCCN1C(=O)NC(C)(C)C1=O,-,-,73.0,-,-
CCOc1cc(/C=C(\C#N)c2nc3ccccc3[nH]2)ccc1OC(C)C(=O)O (stereo not given),-,-,.,-,-
Cc1cccc(NC(=S)N/N=C/c2c[nH]c3ccccc23)c1,-,-,91.1,-,-
N=C1C=CC=C2C1=NC1(CCCCC1)N2O,-,-,-,-,-
O=c1cc(CN2CCN(c3cccc(Cl)c3)CC2)c2cc(O)c(-c3ccccc3)cc2o1,-,-,-,-,-
CCOc1ccc2cc(C#N)c(SCC(=O)N3CCC(C)CC3)nc2c1,-,-,-,-,-
CCCc1[nH]nc2c1C(/C(C)=C/c1ccccc1)C(C#N)=C(N)O2 (stereo not given),-,-,71,-,-
NC(=O)CSc1nnc(-c2ccc3c(c2)OCO3)o1,-,-,-,-,-
COc1ccc(-c2csc(NC(=O)Nc3ccccc3)n2)cc1,-,-,.,-,-
CCCCNc1oc(-c2ccc(OC)cc2)nc1S(=O)(=O)c1ccccc1,-,-,72,-,-
SMILES,UPR XBP1 act,UPR CHOP act,CHOP inhibitor,Jurkat NFkB inh,697 NFkB inh
CCOC(=O)/C(C#N)=C/c1cc2cc(C)c(C)cc2nc1Cl,-,-,-,-,-
CCOC(=O)C1CCN(S(=O)(=O)c2ccc(Br)c(OCC)c2)CC1,-,-,88,-,-
Nc1c(S(=O)(=O)c2cccs2)c2nc3ccccc3nc2n1/N=C/c1cccc(O)c1,-,-,89,-,-
CCN1CCN(C(=S)Nc2ccc([N+](=O)[O-])cc2)CC1,-,-,-,-,-
NS(=O)(=O)c1ccc(NC(=S)N2CCN(c3ccc(Cl)c(Cl)c3)CC2)cc1,-,-,87.2,-,-
CCOC(=O)C1CCN(S(=O)(=O)c2ccc3[nH]c(=O)oc3c2)CC1,-,-,78,-,-
CCOC(=O)C1CCCN(Cc2c(Cl)cccc2Cl)C1 (stereo not given),-,-,71,-,-
CC(=O)Oc1ccc(C(=O)Nc2ccc(C3(C#N)CCCC3)cc2)cc1,-,-,.,-,-
